Results collected from several papers.
Lines come from different studies, so protocols differ.
Observed: cell growth or viability

SMILES | cell line | assay | setting | IC50
C=CCn1c(=O)c2cnc(Nc3ccc(N4CCN(C)CC4)cc3)nc2n1-c1ccc2c(n1)[C@@](O)(CC)CC2 | OVCAR-3 | ATP luminescence | 72 h | 295 nM
Cc1cc2c(C(N)=O)cccc2n1-c1nc2c(c(NCc3ccccc3)n1)CCCN2 | RPMI-8226 | ATP luminescence | 72 h | 900 nM
O=C(O)c1ccc(NCc2ccccc2)cc1 | NCI-H69 | resazurin | 72 h | > 100000 nM
COc1ccc2c(c1)OC1=C(C(=O)CC(C)(C)C1)C2c1c(C(=O)O)[nH]c2ccccc12 (stereo not drawn) | 3T3-L1 | MTT | 72 h | 24.5 µg/mL
CC(C)(C)c1cnc(CSc2cnc(NC(=O)C3CCN(C(=O)CCCCN4Cc5cc6c(cc5C4)C(=O)N(C4CCC(=O)NC4=O)C6=O)CC3)s2)o1 (stereo not drawn) | TC-71 | MTT | 72 h | 13 nM
Cc1cc2c(C(N)=O)cccc2n1-c1nc2c(c(NCc3cccnc3)n1)CCCN2 | RPMI-8226 | ATP luminescence | 72 h | 2000 nM
O=C(O)c1ccc(NCc2ccc(Br)cc2)cc1 | NCI-H69 | resazurin | 72 h | > 100000 nM
CC(C)(C)c1cnc(CSc2cnc(NC(=O)C3CCN(C(=O)CCOCCN4Cc5cc6c(cc5C4)C(=O)N(C4CCC(=O)NC4=O)C6=O)CC3)s2)o1 (stereo not drawn) | TC-71 | MTT | 72 h | 8.93 nM
Cc1cc2c(C(N)=O)cccc2n1-c1nc2c(c(NCc3ccccn3)n1)CCCN2 | RPMI-8226 | ATP luminescence | 72 h | 1400 nM
CSc1ccc(CNc2ccc(C(=O)O)cc2)cc1 | NCI-H69 | resazurin | 72 h | > 100000 nM
CC(C)(C)c1cnc(CSc2cnc(NC(=O)C3CCN(C(=O)CCOCCCN4Cc5cc6c(cc5C4)C(=O)N(C4CCC(=O)NC4=O)C6=O)CC3)s2)o1 (stereo not drawn) | TC-71 | MTT | 72 h | 16.9 nM
COc1ccc(CNc2ccc(C(=O)O)cc2)cc1 | NCI-H69 | resazurin | 72 h | > 100000 nM
CN1C(=O)CCC(N2C(=O)c3cc4c(cc3C2=O)CN(CCCCCCCC(=O)N2CCC(C(=O)Nc3ncc(SCc5ncc(C(C)(C)C)o5)s3)CC2)C4)C1=O (stereo not drawn) | TC-71 | MTT | 72 h | > 1000 nM
Cc1cc2c(C(N)=O)cccc2n1-c1nc(NCc2ccccc2)c2c(n1)NC(C)CC2 (stereo not drawn) | RPMI-8226 | ATP luminescence | 72 h | 1300 nM
CC(C)(C)c1cnc(CSc2cnc(NC(=O)C3CCN(C(=O)CCCCCCCCCCCN4Cc5cc6c(cc5C4)C(=O)N(C4CCC(=O)NC4=O)C6=O)CC3)s2)o1 (stereo not drawn) | TC-71 | MTT | 72 h | 79.9 nM
Cc1cc2c(C(N)=O)cncc2n1-c1nc2c(c(NCc3ccccc3)n1)CCCN2 | RPMI-8226 | ATP luminescence | 72 h | 2900 nM
COc1cccc2c1C(=O)c1c(O)c3c(c(O)c1C2=O)C[C@@](O)(C(=O)CO)C[C@@H]3O[C@H]1C[C@H](N)[C@H](O)[C@H](C)O1 | ACHN | MTT | 24 h | 36100 nM
COc1cc(CNc2ccc(C(=O)O)cc2)ccc1O | NCI-H69 | resazurin | 72 h | > 100000 nM
Cc1cc2c(C(=O)O)cccc2n1-c1nc2c(c(NCc3ccccc3)n1)CCCN2 | RPMI-8226 | ATP luminescence | 72 h | 800 nM
CC(C)(C)c1cnc(CSc2cnc(NC(=O)C3CCN(CC(=O)NCCOCCOCCOCCNc4cccc5c4C(=O)N(C4CCC(=O)NC4=O)C5=O)CC3)s2)o1 (stereo not drawn) | TC-71 | MTT | 72 h | 21.6 nM
COc1ccc(CNc2ccc(C(=O)O)cc2)cc1OC | NCI-H69 | resazurin | 72 h | > 100000 nM
